From PubChem
PAD4 FP inh = human PAD4 inhibitors, primary screen, biochemical, fluorescence polarization, 1536-well format; inhibition, % at 6.36 µM; actives 0.41% (n = 330,000); recombinant PAD4, RCA probe fluorescence polarization; AID 485272, 2010; Protein-arginine deiminase type-4 (Homo sapiens), Q9UM07;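 active = percent inhibition above a cutoff equal to the mean of all tested compounds plus 3 SD, cut at about 15% in these data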;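 note: 0% = PAD4 with RCA probe and DMSO and 100% = probe without PAD4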
PRMT1 inh = PRMT1 methyltransferase inhibitors, primary screen, biochemical, fluorescence polarization. Protein arginine N-methyltransferase 1 (Homo sapiens), Q99873. recombinant PRMT1, activity-based probe fluorescence polarization. inhibition, % at 2.79 µM. actives 1.3% (n = 370,000). AID 652257, 2013;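 active = inhibition above about 21% made by adding two undisclosed values, limit read from the data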
Target sequence (Q99873 whole entry, looked up): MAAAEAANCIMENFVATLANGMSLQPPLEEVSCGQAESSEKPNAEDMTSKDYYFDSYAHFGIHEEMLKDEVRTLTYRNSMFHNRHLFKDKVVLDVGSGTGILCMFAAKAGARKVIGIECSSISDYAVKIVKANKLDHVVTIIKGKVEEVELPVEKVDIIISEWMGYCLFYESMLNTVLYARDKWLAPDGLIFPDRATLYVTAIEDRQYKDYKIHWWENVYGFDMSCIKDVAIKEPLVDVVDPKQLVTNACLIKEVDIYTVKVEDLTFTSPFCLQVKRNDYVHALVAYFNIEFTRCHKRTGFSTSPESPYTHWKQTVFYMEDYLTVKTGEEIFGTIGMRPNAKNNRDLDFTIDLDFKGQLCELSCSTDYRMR
eLon inh = inhibitors of E. coli Lon protease, primary screen, biochemical, fluorescence polarization; P0A9M0; purified E. coli Lon protease; inhibition, % at 7.94 µM; actives 0.42% (n = 360,000); AID 602123, 2011; in the data active = inhibition above about 13%, passing the limit was not always enough;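 note: 0% = enzyme with probe and DMSO and 100% = no enzyme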
GSTO1 counter = inhibitors of recombinant GSTO1, primary screen, counter-screen for RBBP9 inhibitor project, biochemical, fluorescence polarization | inhibition, % at 5.96 µM | actives 1.1% (n = 300,000) | Glutathione S-transferase omega-1 (Homo sapiens), P78417 | activity-based probe fluorescence polarization;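 active = inhibition above the campaign mean inhibition plus 3 SD, cut at about 35% in these data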;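 note: 0% = GSTO1-1 with DMSO and 100% = wells lacking GSTO1-1 enzyme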
TDP2 inh = human TDP2 enzyme inhibitors, primary screen, biochemical, epi absorbance, recombinant enzyme. Tyrosyl-DNA phosphodiesterase 2 (Homo sapiens), O95551. AID 720702, 2013. T5PNP hydrolysis, p-nitrophenol absorbance 415 nm. inhibition, % at 12.8 µM. actives 0.34% (n = 370,000);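 active = inhibition above the mean of all tested compounds plus 3 SD, set per campaign, cut at about 25% in these data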;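 note: 0% = DMSO with enzyme and 100% = buffer with substrate but no TDP2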
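System: recombinant human TDP2 / Amount: 120 nM TDP2 per well / Also added: 5 mM T5PNP chromogenic substrate / Doses: 12.8 µM single point, 1% DMSO / Incubation: 2 h at 37 °C / Detection: p-Nitrophenol epi absorbance / Evaluation: % inhibition relative to enzyme-containing and enzyme-free wells / Repeats: singlicate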
PRMT1 confirm = PRMT1 methyltransferase inhibitors, confirmation, biochemical, fluorescence polarization, triplicate | inhibition, % at 2.79 µM | recombinant His-PRMT1, activity-based probe fluorescence polarization | shares compounds with PRMT1 inh | actives 42% (n = 3,300);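 active = mean inhibition across replicates above the hit cutoff derived for the earlier primary screen, cut at about 22% in these data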
Numbers without * were called inactive; . = no result shown. This is a sample that favours compounds with a hit; in the whole collection about 2.5% have one here.

SMILES	PAD4 FP inh	PRMT1 inh	eLon inh	GSTO1 counter	TDP2 inh	PRMT1 confirm
COC(=O)C1CN(C2CCCC2)CCS(=O)(=O)N1Cc1ccc(OC)cc1 (centres undefined)	.	0	.	.	-2	.
COc1cccc(OCc2nc(-c3cccc([N+](=O)[O-])c3)no2)c1	3	4	-2	1	-1	.
CC(C)C(=O)N=C1NC(=O)CS1	3	55*	-3	5	10	35*
COc1ccc(-n2c(C)ccc2-c2ccccc2)cn1	-7	56*	29	10	-2	14
Cc1ccccc1S(=O)Cc1ccc(C(=O)N2CCN(C3CCCCC3)CC2)o1 (centres undefined)	.	-2	2	.	5	.
COCCn1c(C)cc(C2=NNC(=Nc3ccccc3)SC2)c1C	2	7	-10	4	0	.
CCCN(C(=O)c1cc(-c2ccco2)nc2ccccc12)c1c(N)n(Cc2ccccc2)c(=O)[nH]c1=O	1	33*	-10	16	1	6
O=[N+]([O-])c1c(NCCO)cc(N2CCCCCC2)c2nonc12	3	-2	-15	-2	-1	.
Clc1nssc1=Nc1ccccc1	.	.	-7	.	.	.
O=C(CSc1ccc(-c2ccccn2)nn1)Nc1ccc(F)cc1F	0	0	-4	-2	-2	.
Cc1ccc(C=Nn2c(-c3n[nH]c4c3CCC4)n[nH]c2=S)s1	.	29*	.	.	-11	4
COc1ccc(N(C)S(=O)(=O)c2cccc(C(=O)N3CCN(c4ccccc4)CC3)c2)cc1	.	-1	-3	.	-6	.
CCC(=O)N1CCc2cc(Br)c(S(=O)(=O)N3CCC(C(=O)NCCCOC(C)C)CC3)cc21	.	-2	.	.	-4	.
Cc1nc(SCC(N)=O)[nH]c(=O)c1C	.	0	.	.	9	.
CC1(C(=O)NS(=O)(=O)c2ccc(Cl)cc2)CCN1C(=O)C1CC1 (centres undefined)	.	0	-14	.	16	.
CC(=O)Nc1ccc(S[C@@H](CCN2CC[C@H](C(C)(C)C)CCC2=O)c2ccccc2)cc1	12	45*	5	.	-6	61*
S=c1[nH]c(-c2ccc(Cl)cc2)cs1	-1	31*	1	5	8	54*
CCOc1ccc(C2C(C(=O)Nc3ccccc3)=C(C)N=c3s/c(=C/c4cccc(OCC(=O)O)c4)c(=O)n32)cc1 (centres undefined)	3	25*	-1	-14	17	1
Cc1cc(-c2n[nH]c(=S)n2N=Cc2c3ccccc3cc3ccccc23)n[nH]1	.	42*	.	.	0	17
CCCCC[n+]1ccn(-c2nc3ccccc3nc2[N-]S(=O)(=O)c2ccc(C)cc2)c1	6	4	-10	5	-2	.
COc1ccc(/C=C/C(=O)N2CCN(c3ccccn3)CC2)c2ccccc12	0	0	11	4	-10	.
COc1cc(C)ccc1S(=O)(=O)NC(=O)C1(C)CCN1C(=O)C1(c2ccc(Cl)cc2)CCC1 (centres undefined)	.	3	-1	.	5	.
COc1ccc(Br)c(Cn2c(C)c(C(=O)NCCC#N)sc2=O)c1	.	1	-7	.	-1	.
Cc1cc(Cl)ccc1OCc1n[nH]c(=S)n1C1CCCCC1	-6	26*	2	-9	-9	2
Nc1cc(=O)[nH]c(SCC(=O)Nc2cccc(Cl)c2)n1	-2	2	-3	-6	-1	.
N#Cc1cc2c([nH]c1=S)CCCC2	0	32*	-1	3	-6	12
Cc1sc(NC(=O)c2ccccc2)c(C(=O)c2ccccc2)c1C	0	30*	9	0	-9	8
Cc1ccc(C2C3=C(CCCC3=O)Nc3[nH]c(=S)[nH]c(=O)c32)cc1 (centres undefined)	-2	17	2	3	-6	.
